Test system: MS2 coat protein
Assay: apparent Kd, MS2 coat protein; higher = weaker binding; RNA-MaP array; FMN 200 µM where present
Procedure, shortened: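 Green signal from SNAP-549-labelled MS2 coat protein was normalised to red-channel RNA signal and to the median Fmax of control clusters. The protein was titrated from 0.7 or 1.5 nM, doubling to 3 µM, without and then with constant ligand, over designs transcribed by stalled E. coli RNA polymerase on Illumina sequencing-chip clusters, in 100 mM Tris-HCl pH 7.5, 80 mM KCl, 4 mM MgCl2, BSA, DTT, yeast tRNA and Tween-20. The apparent Kd is the median of filtered per-cluster binding-curve fits.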

[1] = designed as: OFF switch for flavin mononucleotide, no ligand
[2] = ligand present: flavin mononucleotide, designed as: OFF switch for flavin mononucleotide
[3] = designed as: ON switch for flavin mononucleotide, no ligand
[4] = ligand present: flavin mononucleotide, designed as: ON switch for flavin mononucleotide

Sequence	apparent Kd [1] [nM]	apparent Kd [2] [nM]	apparent Kd [3] [nM]	apparent Kd [4] [nM]
GUGACGAAUGUAGGAUAUGCUGAGGAAUACUCAGCAGAAGGACAUGAGGAUCACCCAUGUCAUCCUUAUAAUAAAUAACGUCAC	12.6	18.1		
AAGUAGAUCCGAGGAUAUACAAACCGGAAACGGUACAUGAGGAUCACCCAUGUAGAAGGCGGAUCUACAGGUACUAAAGUACCA	5.33	8.68		
GCCAUCGCAUGAGGAUAUGGACAGGUUUCCUGUCCAGAAGGCAUGUCAUAAGACAUGAGGAUCACCCAUGUAGUUAAGAUGGCA			908	45.9
UGUCGGAGGAGAGGAUAUUACAUGAGGAUCACCCAUGUAUGAACCAAUAGCUGGAAACAGCAAUGUAAGAAGGCUGCUCCGACA	8.17	81.4		
GUGUACAGAGGAUAUACAUAAGCUAGGAAACUAGCAUCCUCACAUGAGGAUCACCCAUGUAGAAGGCUGUACAC	305	19.6		
GUAGCAUACUGAGGAUAUUCAUACCGGAAACGGACAUGAGGAUCACCCAUGUGGCGAAAGCCUUUGGAGAAGGCAGAAUGCUAC			13.7	13.7
UUGCCUCAGAACAUGAGGAUCACCCAUGUGCUGCGGGCAACGUAGGAUAUGACGGUAUGAUACCGUCAGAAGGAUGAUGGUACC			5.62	5.25
CGGGAGUCAGGAUAUACGAACAUGUCGCCAGAUGUCAUGGUACAUGAGGAUCACCCAUGUAGAAGGGAGGCGGU	50.6	30.5		
UCGCUGCGAGGAUAUACAUGAGGAUCACCCAUGUGCGGGUCCGGGUCUUCGUCCAUUAGUAGAAGGCGCAGUGA	122	212		
UAAUAAUAAUAAUAAUCCUGCAUACAUGAGGAUCACCCAUGUAAGGAUAUCGUCAGGAAUACUGACGAGAAGGUACAUAGCAGG	15.8	19.3		
AAAUCGAGGUAACUCGCUAUCACACCAGAAGGGACGGAGGCACAUGAGGAUCACCCAUGUCCUAGUCAGGAUAUGGGUGAGUGG			25.6	4.96
CGGCAAUGACGAGGAUAUAGACAUGAGGAUCACCCAUGUAACAGUAUUACAGGGCGUCUUCUCAGCUAGAAGGCGUUCUAUGCC	37.3	88.4		
GUCAGCUCGUGAGGAUAUACAACACUCCUUCGGCAGUGUAUUAAGAUCACAUGAGGAUCACCCAUGUAGAAGGCACGAGCUGAU	14.8	201		
GUCAGCUCGUGAGGAUAUUCAACACUGCUUCGGCAGUGUAUUAAGAUCACAUGAGGAUCACCCAUGUAGAAGGCACGAGCUGAU	5.79	10.8		
GGAUGACAAAGUCAUCCAUAACGAACAUGAGGAUCACCCAUGUAGGAUAUGCUUCUCAAAGAGAAGCAGAAGGACAUGUGCCUU	36.7	258		
GUGGUUCUCGUAGGAUAUGUAGGAUAUGCCUACAUGAGGAUCACCCAUGUUCGCAUGGCAGAAGGACAGAAGGACGAUCACCAG			54.6	27.7
GCCAGGCGAGGAUAUGCGAGGUAGCCUUUGUCCGGAUACUGACAUGAGGAUCACCCAUGUAGAAGGUGCCUAGG	70.2	258		
CUGCUCGUAGAGAAGGCGUGGGCACAUGAGGAUCACCCAUGUCGCAGUACGAGGAUAUUUGCCGGCCCGCCCAAAAUGGCGCGA			220	96.2
GCGUACAUAUCAGGAUAUCAUAUUAUUGUUUAACUCAGUGUAUACAUGAGGAUCACCCAUGUUCUUGAGAAGGGAUAUGUACGC	8.15	8.79		
GGAUAGGACAGAGGAUAUACGUGCUAGAGAUACUAGCAAAUUUUCCUCACAUGAGGAUCACCCAUGUAGAAGGCUGUCCUAUCG	24.6	511		
UUAUGAGAGCAGGAUAUCUUAUUUUUUUUUUAAAGAGAAGGGCUCACAUGAGGAUCACCCAUGUGGUCCUAGAU	42.8	75.6		
GGUUGGCGAGGAUAUACAUGAGGAUCACCCAUGUGGUCCUGCGAUAGAAUAGCCCUUUGUAGAAGGCGCGGGUC	44	38		
UGUCCAUAGCAGAAGGCAUGUCAAAAGACAUGAGGAUCACCCAUGUAAGCAUGAGGAUAUGCUAUGGACUAAGAGCGAAAGCUC	9.14	5.78		
CAGCUGAAAGUCAGGAUAUCUAGAGCUGCGGCUCUAGAGAAGGGACAUGAGGAUCACCCAUGUCACUCCAGCUG	16.4	18.3		
AAAAGGUCAGGAUAUCGGCGCGGUUGGGAGGCAGGUCCGCGCGAGAAGGGACAUGAGGAUCACCCAUGUUAAAA	29.2	32.4		
ACAUGAGGAUCACCCAUGUUUACAUGGAUUAUUAAUCUUUGAUAGGAUAUGUUAGUUAAGUAUUUACAGAAGGAUCAAUACCAA	15.9	12.2		
GGUCCAUCAUGAGGAUAUGGCACCUUAUUGGUGCCAGAAGGCAUGUCUAUAGACAUGAGGAUCACCCAUGUAAUAAAUUGGACC			790	46.4
GGAUGAGAAACUCAUCCAAUACGAACAUGAGGAUCACCCAUGUAGGAUAUGCUACUCAAAGAGUAGCAGAAGGACAUGUGUCUU	27.4	159		

Sequence	apparent Kd [1] [nM]	apparent Kd [2] [nM]	apparent Kd [3] [nM]	apparent Kd [4] [nM]
GUUAAUUUCGAAGGAUAUGGAUACAUGAGGAUCACCCAUGUAUAAAAUGAGAUCUAUUAUAUGAUCCAGAAGGUCGUUUUUUAU	36.5	69.6		
UCAUAUAUACAAGGAUAUCAAUUAUAUACACAUCCUACAUGAGGAUCACCCAUGUUUUAUUUUUUUGAGAAGGUGUAUUGUCGG			24.1	32.1
AGAUUUGUACAUGAGGAUCACCCAUGUUAAUAGGUGGUUGUCAGAAGGCAUUGAUAGAGUUUUAAUGAGGAUAUGAAUUUACAG			1000	553
GGAGCAUAUGUCAGGAUAUCGUGGUCGAUAGAUCACGAGAAGGGACAUGAGGAUCACCCAUGUCAGUCCGCUCC	14.3	20.7		
GUGCACAUUCGAGGAUAUCGGAGAGGAGUCCUUCGAGAAGGCGAUUCGUGCCGUGUUAUUCUGGACAUGAGGAUCACCCAUGUG			106	35.7
GAGCUUGAUGAGAAGGGUUACAUGAGGAUCACCCAUGUCGACCUUGGCGUAACAGGAUAUCAUCGGGCUCUGUGCGUUGACACA	27	121		
GAGUGCUGAGGAUAUACAUGAGGAUCACCCAUGUGCUUCAACUAGGAGACUAGUAUUGGUAGAAGGCAGUACUC	16.5	104		
GUUCUUCCUGUAAGGAUAUCCAUGUAUCAAAGUAUGGAGAAGGUACAUGAGGAUCACCCAUGUCACCCGCGUUA	22.8	49.6		
GAGUGGUGGAGAGGAUAUACAUUGUUAUUCACUGUAGAAGGUUCUAACAUGAGGAUCACCCAUGUAGGACUAUUCCUGUGUUUU			13.4	10.4
GACGGACAUGAGGAUCACCCAUGUAGGUUGGCCACAGGAUAUGCAAAACGGCCUGCCGCGGCAGAAGGGUGAGCCC			39.1	43.7
GGGCCGAUAGGAUAUACAUGAGGAUCACCCAUGUAUGCUUAGAAGCGGCAAUCCUUAUGUAGAAGGGUCAGGCU	37.1	33.4		
GUUUGACAUGAGGAUCACCCAUGUGAGGAUAUCGGCUGGUACGUGUUGGCUGGCAUCUCGAGAAGGCACAUAGG	134	60.5		
GCGUACUGAGGAUAUACAUGAGGAUCACCCAUGUGACACAGCGUUUAGUGAUGAAUUUGUAGAAGGCAGUAGGC	146	219		
UUAAUUAAUUAAUUAUACAUGAGGAUCACCCAUGUAAGUGAUCAGGAUAUCAGCUCGAAUAGAGCUGAGAAGGGAUCCAUGUAA			117	83
CAGCGAUAGCUGAAUGGUACAUGGGAGGAUAUGGGUUACAUGAGGAUCACCCAUGUUAAAUAAUACUAGAAGGCCCAUGUACCU			16.5	4.55
AGCAUGCUAGGAUAUACGGGACAUUAGGGUUCGUCGUAUGGACAUGAGGAUCACCCAUGUAGAAGGAGCGUGCA	20.7	44.2		
UUAGAAUUGCAAGGAUAUCUUAUUUAGAUAGUAAGAGAAGGUGCUUUAUAGUUACAUGAGGAUCACCCAUGUAUUUCUUUUUAU			23.1	19.7
UAUGCCUUUGUGAGGAUAUACUUUGUUUGGUCGUAGUAGAAGGCACAUGAGGAUCACCCAUGUAGAUUUUUGGU	27.5	72.2		
UAUCAAUUUAUGGGUUUAGAUUAUGAGGAUAUCAUUUUUUUAUACAUGAGGAUCACCCAUGUUACUGAGAAGGCAUAAUUAAUA			17.4	6.21
UUGCUACAUGAGGAUCACCCAUGUCAGGAUAUUGUGUAUAGCGUGGAAGCUCUGUCGAUAAGAAGGGACUGUCU	25.6	23.3		
CGGUACUUAGGAUAUACAUGAGGAUCACCCAUGUAGAGAAGGUGGGUGCCGUCCUGUAGUAGAAGGAAGAAUCG	46.9	55.8		
AAUGUUGGAGGAUAUACGCGAGUGCUCAGUUGGCCCGGUCGACAUGAGGAUCACCCAUGUAGAAGGCCGACGCU	14.4	16.9		
AGCGUCGGCACAGGAUAUGAGAUGCCGGCAGACAUGAGGAUCACCCAUGUAAGCGACCCAGGCAGUCAGAAGGGUGAUCGACAA			121	65
CGAUCGGAAGGAUAUACACCUCACGUCAAACGGACAACCGGACAUGAGGAUCACCCAUGUAGAAGGUCCAAAAU	72.6	238		
GCUGGAAAAGGAUAUACAUAACGUGCGUCAGCACGAGGCCUACAUGAGGAUCACCCAUGUAGAAGGUUUCCAGC	17.1	25.9		
GAUUAGCUUGGAGGAUAUGGUACGGGCAGCUAACCAGAAGGCCAAGAACAUGAGGAUCACCCAUGUGCCGUUGGCCAUGGGAGG	37.1	13.2		
ACUGAGGACACAGGAUAUCCGGUUAGGGUAAUCGGAGAAGGGUGACGGCAUGUAGGAAGUCACAUGAGGAUCACCCAUGUGAGA			182	83.5
